Legend:
[1] = Toxicity in CF1 mouse assessed as induction of discolored urine; details: in vivo
[2] = target: T1, Cytochrome P450 2B6 (Homo sapiens, UniProt P20813); test: Inhibition of CYP2B6 in human liver microsomes using isoform-specific probe substrates incubated for 15 to 30 mins by LC-MS/MS analysis; assay type: ADME
T1 sequence (P20813 whole entry): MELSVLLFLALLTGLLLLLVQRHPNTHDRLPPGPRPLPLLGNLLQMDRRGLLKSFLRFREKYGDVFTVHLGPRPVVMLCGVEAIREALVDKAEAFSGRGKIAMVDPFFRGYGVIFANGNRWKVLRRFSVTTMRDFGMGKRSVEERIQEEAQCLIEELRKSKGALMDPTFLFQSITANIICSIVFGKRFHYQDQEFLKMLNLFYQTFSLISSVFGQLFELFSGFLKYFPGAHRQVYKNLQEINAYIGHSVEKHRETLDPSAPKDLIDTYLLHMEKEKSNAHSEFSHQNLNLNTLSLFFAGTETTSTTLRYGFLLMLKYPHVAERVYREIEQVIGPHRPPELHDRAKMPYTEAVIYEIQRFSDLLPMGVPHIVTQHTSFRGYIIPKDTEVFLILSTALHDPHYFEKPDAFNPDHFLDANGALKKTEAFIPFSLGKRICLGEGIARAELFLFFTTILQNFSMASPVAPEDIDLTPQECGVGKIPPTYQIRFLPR
How it was run: (§1)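 Pooled mixed-gender human liver microsomes 0.2 mg/mL in 100 mM potassium phosphate with 2 mM NADPH. Isoform-specific probe substrates near Km. Organic solvent ≤1% final. Incubated 37°C for 15–30 min, quenched with acetonitrile plus internal standard. Probe metabolites measured by LC-MS/MS; percent inhibition versus vehicle, IC50 by variable-slope sigmoid fit.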

[3] = system: Mus musculus; test: Anti-seizure activity in ip dosed CF1 mouse assessed as reduction in hindlimb tonic extension during seizure measured at 1 hr by MES test; assay type: functional
How it was run: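 Male CF-1 mice, n=8 per dose, dosed ip as 0.5% HPMC suspension, tested 1 h later. Corneal 60 Hz, 50 mA, 2 s shock after 0.5% tetracaine applied to eyes. Protection = absence of hindlimb tonic extension. ED50 from four dose levels.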

[4] = system: Mus musculus; test: Anti-seizure activity in ip dosed CF1 mouse assessed as attenuation of clonic forebrain seizures treated 1 hr before PTZ dosing and measured after 30 mins by scPTZ test; assay type: functional
How it was run: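 Male CF-1 mice, n=8 per dose, given compound ip in 0.5% HPMC. PTZ 85 mg/kg s.c. in the neck at 1 h. Animals observed 30 min in isolation cages for clonic spasms lasting 3–5 s; those without spasms counted protected.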

[5] = Toxicity in CF1 mouse assessed as induction of lethality measured after electric stimulation after 24 hrs at >500 mg/kg; assay type: organism-based; details: in vivo
[6] = Toxicity in mouse HT22 cells assessed as inhibition of cell viability at 50 uM incubated for 48 hrs by Cell-titer-Blue dye based fluorescence spectrophotometry relative to control; design: species or system HT-22; details: read-out: Activity
How it was run: (§2)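 HT-22 cells in DMEM high glucose with 10% FBS, 2000 per well. Serially diluted compound added after 12 h, incubated 48 h. […] Background subtracted, normalized to control wells.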

[7] = Toxicity in CF1 mouse assessed as induction of motor impairment during acute (1 hr) observation period by rotarod assay; details: mouse, in vivo, 1 h
How it was run: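 Male CF-1 mice, ip dosing in miglyol 840/DMSO (95%/5%), up to 800 mg/kg. Rotarod at 6 rpm done 1 h after dosing, on the same animals just before 6 Hz testing. Falling three times within one minute scored as impaired; animals also inspected visually.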

[8] = Cmax in CD1 mouse at 20 mg/kg, po measured after 0.083 to 24 hrs by LC-MS/MS analysis; assay type: ADME, organism-based; design: dose 20 mg/kg, route oral; details: in vivo
How it was run: (§3)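 Male CD-1 mice, 3 per route. Oral and ip at 20 mg/kg by gavage needle; iv at 5 mg/kg by tail vein. Vehicles were 20% DMA:40% PEG300:40% H2O for oral/iv and 5% DMSO:95% Neobee for ip. Blood sampled 0.083–24 h, plasma protein-precipitated with acetonitrile plus internal standard, LC-MS/MS (MRM). Non-compartmental analysis, linear trapezoidal AUC.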

[9] = Toxicity in CF1 mouse assessed as induction of abdominal constriction measured at time of treatment by writhing test; details: in vivo
[10] = target: T2, Cytochrome P450 1A2 (Homo sapiens, UniProt P05177); test: Inhibition of CYP1A2 in human liver microsomes using isoform-specific probe substrates incubated for 15 to 30 mins by LC-MS/MS analysis; assay type: ADME; how it was run: as §1
T2 sequence (P05177 whole entry): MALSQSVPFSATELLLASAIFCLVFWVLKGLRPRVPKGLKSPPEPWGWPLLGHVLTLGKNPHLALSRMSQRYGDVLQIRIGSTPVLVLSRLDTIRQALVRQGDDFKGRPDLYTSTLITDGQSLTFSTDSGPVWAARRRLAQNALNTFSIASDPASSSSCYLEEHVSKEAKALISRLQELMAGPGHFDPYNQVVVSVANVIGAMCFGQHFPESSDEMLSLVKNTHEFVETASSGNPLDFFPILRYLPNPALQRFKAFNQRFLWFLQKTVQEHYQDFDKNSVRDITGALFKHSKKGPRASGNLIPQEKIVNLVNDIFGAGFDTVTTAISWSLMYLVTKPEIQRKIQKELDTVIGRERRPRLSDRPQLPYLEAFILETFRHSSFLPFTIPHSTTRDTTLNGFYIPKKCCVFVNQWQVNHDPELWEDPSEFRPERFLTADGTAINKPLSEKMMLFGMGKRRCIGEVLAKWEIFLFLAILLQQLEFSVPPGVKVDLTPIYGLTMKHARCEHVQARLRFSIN

[11] = species: Danio rerio; test: Increase in ATP concentration in zebrafish at 1 uM incubated for 24 hrs by fluorometric ATP assay relative to control; assay type: functional
How it was run: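 7 dpf zebrafish larvae, one per well, kept at 28.5°C for 24 h with compound in E3 buffer (DMSO stock). DMSO vehicle in control wells. Twelve fish per condition pooled, flash-frozen, homogenized in ATP buffer and centrifuged. ATP in the supernatant read by fluorescence at ex 535/em 587 nm, normalized to total protein (BCA), and expressed as nmole/mg relative to DMSO control. n = 7–13.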

[12] = target: Cytochrome P450 3A4 (Homo sapiens, UniProt P08684); test: Inhibition of CYP3A4 in human liver microsomes using isoform-specific probe substrates incubated for 15 to 30 mins by LC-MS/MS analysis; assay type: ADME; how it was run: as §1
Sequence of Cytochrome P450 3A4 (P08684 whole entry, canonical isoform): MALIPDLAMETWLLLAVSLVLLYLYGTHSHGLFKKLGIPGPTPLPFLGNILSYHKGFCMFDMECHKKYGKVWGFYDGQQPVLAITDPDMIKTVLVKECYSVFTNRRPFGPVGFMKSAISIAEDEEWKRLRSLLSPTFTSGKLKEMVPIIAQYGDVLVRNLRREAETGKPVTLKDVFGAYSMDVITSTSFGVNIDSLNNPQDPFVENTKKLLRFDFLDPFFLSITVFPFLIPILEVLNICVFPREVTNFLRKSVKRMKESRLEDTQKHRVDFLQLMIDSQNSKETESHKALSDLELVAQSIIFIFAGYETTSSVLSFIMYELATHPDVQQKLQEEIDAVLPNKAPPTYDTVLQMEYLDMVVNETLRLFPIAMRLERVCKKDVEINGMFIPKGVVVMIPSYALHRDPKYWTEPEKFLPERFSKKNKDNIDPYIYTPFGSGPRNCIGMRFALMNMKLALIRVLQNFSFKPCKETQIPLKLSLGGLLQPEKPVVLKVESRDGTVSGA

[13] = Cmax in CD1 mouse at 5 mg/kg, iv measured after 0.083 to 24 hrs by LC-MS/MS analysis; assay type: ADME, organism-based; design: dose 5 mg/kg, route intravenous; details: in vivo; how it was run: as §3
[14] = AUClast in CD1 mouse at 20 mg/kg, ip measured after 0.083 to 24 hrs by LC-MS/MS analysis; assay type: ADME, organism-based; design: time lower 0.083 hr, dose 20 mg/kg, time upper 24 hr, route intraperitoneal; details: in vivo; how it was run: as §3
[15] = Toxicity in mouse HT22 cells assessed as inhibition of cell viability at 10 uM incubated for 48 hrs by Cell-titer-Blue dye based fluorescence spectrophotometry relative to control; design: species or system HT-22; details: read-out: Activity; how it was run: as §2

SMILES: CC(C)CCNC1=CC(=O)c2ccccc2C1=O
- Activity [1]: Toxic
- IC50 [2]: 39.3 µM
- ED50 [3]: 108 mg/kg
- ED50 [4]: 349 mg/kg
- Activity [5]: Toxic
- inhibition at 48 h, 50 µM [6]: 17.8%
- TD50 [7]: > 800 mg/kg
- Cmax [8]: 1020 ng/mL
- Activity [9]: Toxic
- IC50 [10]: 5.57 µM
- Activity [11]: 19%
- IC50 [12]: > 100 µM
- Cmax [13]: 1910 ng/mL
- AUC(0-t) [14]: 1720 ng·h/mL
- inhibition at 48 h, 10 µM [15]: 11.9%

From ChEMBL document CHEMBL4602726, “Discovery of the First Vitamin K Analogue as a Potential Treatment of Pharmacoresistant Seizures” (J Med Chem, 2020)
